Test results taken from ChEMBL document CHEMBL1129944, “[[(Arylpiperazinyl)alkyl]thio]thieno[2,3-d]pyrimidinone derivatives as high-affinity, selective 5-HT1A receptor ligands” (J Med Chem, 1997).

Key:
[1] = target: T1, 5-hydroxytryptamine receptor 1A (Rattus norvegicus, UniProt P19327); test: In vitro inhibitory concentration against radioligand [3H]8-OH-DPAT binding to 5-hydroxytryptamine 1A receptor in rat hippocampal membrane.; assay type: cell membranes, Hippocampus
T1 sequence (P19327 whole entry): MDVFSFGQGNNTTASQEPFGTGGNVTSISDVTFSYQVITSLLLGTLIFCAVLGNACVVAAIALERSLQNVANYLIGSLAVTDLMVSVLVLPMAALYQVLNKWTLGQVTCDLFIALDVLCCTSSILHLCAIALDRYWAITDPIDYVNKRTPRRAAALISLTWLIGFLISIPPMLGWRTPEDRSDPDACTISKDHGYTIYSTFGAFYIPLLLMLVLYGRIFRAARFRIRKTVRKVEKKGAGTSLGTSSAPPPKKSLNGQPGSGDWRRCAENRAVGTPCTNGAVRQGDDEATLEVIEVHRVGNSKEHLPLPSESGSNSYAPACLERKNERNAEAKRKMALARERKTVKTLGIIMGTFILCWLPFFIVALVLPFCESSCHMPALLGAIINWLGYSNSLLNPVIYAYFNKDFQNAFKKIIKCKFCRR
Summary of the method: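 Rat hippocampal membranes (male SD rats, ~150 g) were washed in 50 mM Tris-HCl pH 7.4, including 10 min at 37 °C. Incubation buffer contained 4 mM CaCl2 and 10 μM pargyline. Filtered onto GF/B and counted; 50% inhibitory concentration from fitted curves.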

[2] = target: 5-hydroxytryptamine receptor 1B (Rattus norvegicus) (UniProt P28564); test: Compound at 10E-5 M was tested in vitro for the inhibition of radioligand [3H]5-HT binding to 5-hydroxytryptamine 1B receptor in rat striatal membrane; assay type: cell membranes; details: Striatum
Sequence of 5-hydroxytryptamine receptor 1B (Rattus norvegicus) (P28564 whole entry): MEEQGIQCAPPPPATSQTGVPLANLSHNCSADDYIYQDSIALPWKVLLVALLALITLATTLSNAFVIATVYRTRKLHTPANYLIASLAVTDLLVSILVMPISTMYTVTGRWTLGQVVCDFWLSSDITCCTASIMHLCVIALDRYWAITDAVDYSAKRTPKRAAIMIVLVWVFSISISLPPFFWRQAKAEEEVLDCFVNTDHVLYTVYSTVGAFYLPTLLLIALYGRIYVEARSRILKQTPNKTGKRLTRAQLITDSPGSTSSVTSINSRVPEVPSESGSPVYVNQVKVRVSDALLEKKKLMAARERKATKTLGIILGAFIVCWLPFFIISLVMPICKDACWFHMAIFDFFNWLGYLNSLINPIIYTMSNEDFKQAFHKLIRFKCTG

[3] = target: 5-hydroxytryptamine receptor 2A (Rattus norvegicus, UniProt P14842); test: In vitro inhibitory concentration against radioligand [3H]ketanserin binding to 5-hydroxytryptamine 2A receptor in rat cortical membrane; assay type: cell membranes
Sequence of 5-hydroxytryptamine receptor 2A (P14842 whole entry): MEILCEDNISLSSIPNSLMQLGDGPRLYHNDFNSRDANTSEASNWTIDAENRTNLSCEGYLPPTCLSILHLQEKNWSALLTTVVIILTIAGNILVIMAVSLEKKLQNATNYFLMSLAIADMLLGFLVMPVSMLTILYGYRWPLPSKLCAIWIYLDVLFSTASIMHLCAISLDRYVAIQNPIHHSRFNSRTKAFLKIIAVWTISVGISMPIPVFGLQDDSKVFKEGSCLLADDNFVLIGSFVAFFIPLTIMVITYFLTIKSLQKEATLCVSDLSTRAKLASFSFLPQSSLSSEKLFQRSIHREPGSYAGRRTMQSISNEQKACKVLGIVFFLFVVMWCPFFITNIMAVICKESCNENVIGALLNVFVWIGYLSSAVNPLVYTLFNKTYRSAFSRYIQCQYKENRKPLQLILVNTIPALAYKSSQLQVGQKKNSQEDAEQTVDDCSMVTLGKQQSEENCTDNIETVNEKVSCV
Summary of the method: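 Cortex from male rats (~150 g) was washed in Tris-HCl pH 7.4 and incubated in 50 mM Tris-HCl pH 7.7. [3H]ketanserin 0.7 nM final, 15 min at 37 °C; nonspecific binding with methysergide. Filtration and scintillation counting; concentration inhibiting binding by 50% derived from dose-inhibition curves.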

D(2) dopamine receptor = D(2) dopamine receptor (Rattus norvegicus, UniProt P61169); test: In vitro inhibitory concentration against radioligand [3H]spiperone binding to Dopamine receptor D2 in rat striatal membrane; assay type: cell membranes, Striatum
Summary of the method: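 Rat striatum was used, with incubation buffer 50 mM Tris-HCl pH 7.1 plus pargyline 10 μM, NaCl 120 mM, KCl 5 mM, CaCl2 2 mM, MgCl2 1 mM and 0.1% ascorbic acid. [3H]spiperone 0.2 nM final, 15 min at 37 °C; (-)sulpiride 100 μM defined nonspecific binding. GF/B filtration, scintillation counting, IC50 from fitted curves.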

[4] = target: Serotonin 1a (5-HT1a) receptor/Adrenergic receptor alpha-1 (Rattus norvegicus) (UniProt P15823+P23944+P43140+P19327); test: Selectivity for alpha-1-adrenergic receptor to that of 5-HT1A receptor.; assay type: protein assay
Summary of the method: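 Ratio of IC50 at α1-adrenoceptors ([3H]prazosin, rat cortex) to IC50 at 5-HT1A receptors ([3H]-8-OH-DPAT, rat hippocampus). Each IC50 came from radioligand displacement curves.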

[5] = target: 5-hydroxytryptamine receptor 1B (Rattus norvegicus, UniProt P28564); test: In vitro inhibitory concentration against radioligand [3H]5-HT binding to 5-hydroxytryptamine 1B receptor in rat striatal membrane; assay type: cell membranes, Striatum
Sequence of 5-hydroxytryptamine receptor 1B (P28564 whole entry): as the sequence (P28564 whole entry) above
Summary of the method: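 Striatum came from decapitated male rats (~150 g). Membranes were washed in 50 mM Tris-HCl pH 7.4 with a 10 min preincubation at 37 °C. Incubation buffer had 4 mM CaCl2, 0.1% ascorbic acid and 10 μM pargyline. [3H]5-HT 2 nM final, 30 min at 25 °C; nonspecific binding with 5-HT 10 μM. Bound ligand collected by filtration and scintillation-counted; IC50 by curve fitting.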

IC50 [1] | inhibition [2] | IC50 [3] | IC50 (D(2) dopamine receptor) | Selectivity [4] | IC50 [5] | Compound
6.8 nM | < 50% | 1000 nM | 2000 nM | 74 | – | Cc1sc2nc(SCCCN3CCN(c4ncccn4)CC3)n(N)c(=O)c2c1C
0.8 nM | – | 300 nM | 100 nM | – | 1400 nM | COc1ccccc1C1CCN(CCCSc2nc3sc(C)c(C)c3c(=O)n2N)CC1
0.3 nM | – | 300 nM | 60 nM | – | 700 nM | COc1ccccc1N1CCN(CCCSc2nc3sc(C)c(C)c3c(=O)n2N)CC1
